Source: ChEMBL document CHEMBL1121923, “N2- and C-7 substituted actinomycin D analogues: synthesis, DNA-binding affinity, and biochemical and biological properties. Structure-activity relationship” (J Med Chem, 1981)
≈ marks a conversion by molar mass, not a printed value.

Key:
CCRF-CEM = assay: In vitro antitumor activity against human lymphoblastic leukemia cells.; format: functional; conditions: read-out: ID50 (the source's name)
Summary of the method: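 Human lymphoblastic leukemia CCRF-CEM cells grown in suspension culture; growth inhibition in vitro; ID50 (ng/mL) reported as the 50% inhibitory dose.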

P388 [1] = assay: Median survival time of the P388 cells implanted CDF1 male mice in vivo; format: functional, Mus musculus
Summary of the method: (§1)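 CDF1 male mice, groups of seven, given 10^6 P388 cells ip on day 0; drug ip in 5% DMSO–saline on days 1, 5 and 9; controls received vehicle; range of doses tested, optimal nontoxic dose listed; median survival time; %ILS = (treated − control)/control × 100; average of two or more experiments.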

P388 [2] = assay: Percent of increased life span of P388 cells implanted CDF1 male mice; format: functional, Mus musculus; summary of the method: as §1
P388 [3] = assay: Concentration required for 50% inhibition of incorporation of labeled thymidine by p388 cells for synthesis of DNA (in vitro); format: functional; conditions: Mus musculus, read-out: ED50 (the source's name)
P388 [4] = assay: Concentration required for 50% inhibition of incorporation of labeled uridine by P388 cells for the synthesis of RNA (in vitro); format: functional; conditions: Mus musculus, read-out: ED50 (the source's name)
P388 [5] = assay: Optimal dose for antitumor activity was measured in P388 cells of CDF1 male mice in vivo; format: functional, Mus musculus; summary of the method: as §1
Bos taurus = organism: Bos taurus; assay: Thermal denaturation (deltaTm) of compound against calf thymus DNA was measured; format: ADME; conditions: cattle, in vitro
Summary of the method: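 Calf thymus DNA (MW 100 000–500 000) in 0.01 M phosphate, 5 × 10^-3 M EDTA, pH 7.0; drug 7 × 10^-4 M, DNA nucleotide 7 × 10^-3 M; 259 nm absorbance read at 0.25–1.0 °C steps; Tm taken at 50% hyperchromicity; ΔTm = complex Tm minus DNA Tm.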

SMILES | IC50 (CCRF-CEM) [µg/mL] | MST (P388 [1]) [days] | ILS (P388 [2]) [%] | EC50 (P388 [3]) [nM] | EC50 (P388 [4]) [nM] | Optimal dose (P388 [5]) [mg/kg] | Delta Tm (Bos taurus)
Cc1c2oc3c(C)ccc(C(=O)N[C@@H]4C(=O)N[C@H](C(C)C)C(=O)N5CCC[C@H]5C(=O)N(C)CC(=O)N(C)[C@@H](C(C)C)C(=O)O[C@@H]4C)c3nc-2c(C(=O)N[C@@H]2C(=O)N[C@H](C(C)C)C(=O)N3CCC[C@H]3C(=O)N(C)CC(=O)N(C)[C@@H](C(C)C)C(=O)O[C@@H]2C)c(NCCCN)c1=O | 0.3 (≈ 0.229 µM) | 30 | 172 | 430 | 118 | 1.2 | –
Cc1c2oc3c(C)c(O)c(N)c(C(=O)N[C@@H]4C(=O)N[C@H](C(C)C)C(=O)N5CCC[C@H]5C(=O)N(C)CC(=O)N(C)[C@@H](C(C)C)C(=O)O[C@@H]4C)c3nc-2c(C(=O)N[C@@H]2C(=O)N[C@H](C(C)C)C(=O)N3CCC[C@H]3C(=O)N(C)CC(=O)N(C)[C@@H](C(C)C)C(=O)O[C@@H]2C)c/c1=N/Cc1ccccc1 | – | – | – | 2700 | 1400 | – | –
Cc1c2oc3c(C)c(OC(=O)c4ccccc4)cc(C(=O)N[C@@H]4C(=O)N[C@H](C(C)C)C(=O)N5CCC[C@H]5C(=O)N(C)CC(=O)N(C)[C@@H](C(C)C)C(=O)O[C@@H]4C)c3nc-2c(C(=O)N[C@@H]2C(=O)N[C@H](C(C)C)C(=O)N3CCC[C@H]3C(=O)N(C)CC(=O)N(C)[C@@H](C(C)C)C(=O)O[C@@H]2C)c(N)c1=O | 2.5 (≈ 1.82 µM) | 20 | 91 | – | – | 0.75 | –
Cc1c2oc3c(C)c(OCc4ccc(Cl)c(Cl)c4)cc(C(=O)N[C@@H]4C(=O)N[C@H](C(C)C)C(=O)N5CCC[C@H]5C(=O)N(C)CC(=O)N(C)[C@@H](C(C)C)C(=O)O[C@@H]4C)c3nc-2c(C(=O)N[C@@H]2C(=O)N[C@H](C(C)C)C(=O)N3CCC[C@H]3C(=O)N(C)CC(=O)N(C)[C@@H](C(C)C)C(=O)O[C@@H]2C)c(N)c1=O | – | 19 | 81 | – | – | 0.5 | –
CCCOc1cc(C(=O)N[C@@H]2C(=O)N[C@H](C(C)C)C(=O)N3CCC[C@H]3C(=O)N(C)CC(=O)N(C)[C@@H](C(C)C)C(=O)O[C@@H]2C)c2nc3c(C(=O)N[C@@H]4C(=O)N[C@H](C(C)C)C(=O)N5CCC[C@H]5C(=O)N(C)CC(=O)N(C)[C@@H](C(C)C)C(=O)O[C@@H]4C)c(N)c(=O)c(C)c-3oc2c1C | 0.31 (≈ 0.236 µM) | 16 | 52 | 1980 | 230 | 0.75 | –
Cc1c2oc3c(C)c(OC(=O)c4ccc5ccccc5c4)cc(C(=O)N[C@@H]4C(=O)N[C@H](C(C)C)C(=O)N5CCC[C@H]5C(=O)N(C)CC(=O)N(C)[C@@H](C(C)C)C(=O)O[C@@H]4C)c3nc-2c(C(=O)N[C@@H]2C(=O)N[C@H](C(C)C)C(=O)N3CCC[C@H]3C(=O)N(C)CC(=O)N(C)[C@@H](C(C)C)C(=O)O[C@@H]2C)c(N)c1=O | – | 18 | 71 | – | – | 0.9 | –
Cc1c2oc3c(C)ccc(C(=O)N[C@@H]4C(=O)N[C@H](C(C)C)C(=O)N5CCC[C@H]5C(=O)N(C)CC(=O)N(C)[C@@H](C(C)C)C(=O)O[C@@H]4C)c3nc-2c(C(=O)N[C@@H]2C(=O)N[C@H](C(C)C)C(=O)N3CCC[C@H]3C(=O)N(C)CC(=O)N(C)[C@@H](C(C)C)C(=O)O[C@@H]2C)c(NCCCCCCCCN)c1=O [listing 1 of 2 here] | 0.31 (≈ 0.224 µM) | 14 | 27 | – | – | 1.8 | –
Cc1c2oc3c(C)c(O)c(N)c(C(=O)N[C@@H]4C(=O)N[C@H](C(C)C)C(=O)N5CCC[C@H]5C(=O)N(C)CC(=O)N(C)[C@@H](C(C)C)C(=O)O[C@@H]4C)c3nc-2c(C(=O)N[C@@H]2C(=O)N[C@H](C(C)C)C(=O)N3CCC[C@H]3C(=O)N(C)CC(=O)N(C)[C@@H](C(C)C)C(=O)O[C@@H]2C)c/c1=N/Cc1ccc[nH]1 | – | – | – | 370 | 184 | – | –
CCOc1cc(C(=O)N[C@@H]2C(=O)N[C@H](C(C)C)C(=O)N3CCC[C@H]3C(=O)N(C)CC(=O)N(C)[C@@H](C(C)C)C(=O)O[C@@H]2C)c2nc3c(C(=O)N[C@@H]4C(=O)N[C@H](C(C)C)C(=O)N5CCC[C@H]5C(=O)N(C)CC(=O)N(C)[C@@H](C(C)C)C(=O)O[C@@H]4C)c(N)c(=O)c(C)c-3oc2c1C | 0.17 (≈ 0.131 µM) | 20 | 91 | 1630 | 151 | 0.45 | –
Cc1c2oc3c(C)c(OCc4ccc(Cl)cc4)cc(C(=O)N[C@@H]4C(=O)N[C@H](C(C)C)C(=O)N5CCC[C@H]5C(=O)N(C)CC(=O)N(C)[C@@H](C(C)C)C(=O)O[C@@H]4C)c3nc-2c(C(=O)N[C@@H]2C(=O)N[C@H](C(C)C)C(=O)N3CCC[C@H]3C(=O)N(C)CC(=O)N(C)[C@@H](C(C)C)C(=O)O[C@@H]2C)c(N)c1=O | 0.5 (≈ 0.358 µM) | 16 | 52 | – | – | 0.45 | –
Cc1c2oc3c(C)c(O)c(N)c(C(=O)N[C@@H]4C(=O)N[C@H](C(C)C)C(=O)N5CCC[C@H]5C(=O)N(C)CC(=O)N(C)[C@@H](C(C)C)C(=O)O[C@@H]4C)c3nc-2c(C(=O)N[C@@H]2C(=O)N[C@H](C(C)C)C(=O)N3CCC[C@H]3C(=O)N(C)CC(=O)N(C)[C@@H](C(C)C)C(=O)O[C@@H]2C)c/c1=N/Cc1cccc(Oc2ccccc2)c1 | – | – | – | 1500 | 700 | – | –
CCCCNc1c(C(=O)N[C@@H]2C(=O)N[C@H](C(C)C)C(=O)N3CCC[C@H]3C(=O)N(C)CC(=O)N(C)[C@@H](C(C)C)C(=O)O[C@@H]2C)c2nc3c(C(=O)N[C@@H]4C(=O)N[C@H](C(C)C)C(=O)N5CCC[C@H]5C(=O)N(C)CC(=O)N(C)[C@@H](C(C)C)C(=O)O[C@@H]4C)ccc(C)c3oc-2c(C)c1=O [listing 1 of 2 here] | 0.95 (≈ 0.724 µM) | 15 | 36 | – | – | 0.9 | –
Cc1c2oc3c(C)c(OCc4ccc([N+](=O)[O-])cc4)cc(C(=O)N[C@@H]4C(=O)N[C@H](C(C)C)C(=O)N5CCC[C@H]5C(=O)N(C)CC(=O)N(C)[C@@H](C(C)C)C(=O)O[C@@H]4C)c3nc-2c(C(=O)N[C@@H]2C(=O)N[C@H](C(C)C)C(=O)N3CCC[C@H]3C(=O)N(C)CC(=O)N(C)[C@@H](C(C)C)C(=O)O[C@@H]2C)c(N)c1=O | 0.5 (≈ 0.355 µM) | 14 | 33 | – | – | 0.6 | –
Cc1c2oc3c(C)c(O)c(N)c(C(=O)N[C@@H]4C(=O)N[C@H](C(C)C)C(=O)N5CCC[C@H]5C(=O)N(C)CC(=O)N(C)[C@@H](C(C)C)C(=O)O[C@@H]4C)c3nc-2c(C(=O)N[C@@H]2C(=O)N[C@H](C(C)C)C(=O)N3CCC[C@H]3C(=O)N(C)CC(=O)N(C)[C@@H](C(C)C)C(=O)O[C@@H]2C)cc1=N | – | – | – | 1230 | 82 | – | –
Cc1c2oc3c(C)c(O)c(N)c(C(=O)N[C@@H]4C(=O)N[C@H](C(C)C)C(=O)N5CCC[C@H]5C(=O)N(C)CC(=O)N(C)[C@@H](C(C)C)C(=O)O[C@@H]4C)c3nc-2c(C(=O)N[C@@H]2C(=O)N[C@H](C(C)C)C(=O)N3CCC[C@H]3C(=O)N(C)CC(=O)N(C)[C@@H](C(C)C)C(=O)O[C@@H]2C)c/c1=N/Cc1ccco1 | – | – | – | 2450 | 810 | – | –
CCCCOc1cc(C(=O)N[C@@H]2C(=O)N[C@H](C(C)C)C(=O)N3CCC[C@H]3C(=O)N(C)CC(=O)N(C)[C@@H](C(C)C)C(=O)O[C@@H]2C)c2nc3c(C(=O)N[C@@H]4C(=O)N[C@H](C(C)C)C(=O)N5CCC[C@H]5C(=O)N(C)CC(=O)N(C)[C@@H](C(C)C)C(=O)O[C@@H]4C)c(N)c(=O)c(C)c-3oc2c1C | – | 14 | 33 | 11300 | 770 | 0.75 | –
Cc1c2oc3c(C)ccc(C(=O)N[C@@H]4C(=O)N[C@H](C(C)C)C(=O)N5CCC[C@H]5C(=O)N(C)CC(=O)N(C)[C@@H](C(C)C)C(=O)O[C@@H]4C)c3nc-2c(C(=O)N[C@@H]2C(=O)N[C@H](C(C)C)C(=O)N3CCC[C@H]3C(=O)N(C)CC(=O)N(C)[C@@H](C(C)C)C(=O)O[C@@H]2C)c(NCCCCCCCCN)c1=O [listing 2 of 2 here] | – | – | – | – | – | – | 0.3
CCCCNc1c(C(=O)N[C@@H]2C(=O)N[C@H](C(C)C)C(=O)N3CCC[C@H]3C(=O)N(C)CC(=O)N(C)[C@@H](C(C)C)C(=O)O[C@@H]2C)c2nc3c(C(=O)N[C@@H]4C(=O)N[C@H](C(C)C)C(=O)N5CCC[C@H]5C(=O)N(C)CC(=O)N(C)[C@@H](C(C)C)C(=O)O[C@@H]4C)ccc(C)c3oc-2c(C)c1=O [listing 2 of 2 here] | – | – | – | – | – | – | 0.2
